Results taken from ChEMBL document CHEMBL1129605, “Synthesis, structure-activity relationships, and molecular modeling studies of N-(indol-3-ylglyoxylyl)benzylamine derivatives acting at the benzodiazepine receptor” (J Med Chem, 1996).
pKi: −log10 of the molar value.

Columns and labels:
[1] = target: T1, GABA-A receptor; anion channel (Bos taurus) (UniProt P10063+P08220+P20237+P08219+P10064+P22300); assay: Inhibition of [3H]- flunitrazepam binding to GABA-A central benzodiazepine receptor of bovine cortical membranes at 10 uM
Method in brief: (§1)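 Filtration binding of [3H]flunitrazepam to bovine cerebral cortex membranes, freeze–thawed and washed in 50 mM Tris-citrate pH 7.4. […] IC50 taken from log-probit plots and converted to Ki, mean ± SEM of three determinations.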

[2] = target: GABA-A receptor; anion channel; assay: In vitro inhibition of [3H]- flunitrazepam binding to GABA-A benzodiazepine receptor of bovine cortical membranes; parameters: species or system Bos taurus; method in brief: as §1
[3] = target: T1, GABA-A receptor; anion channel (Bos taurus); assay: Gamma AminoButyric Acid(GABA) ratio is the Ki without GABA / Ki with GABA; type: protein-complex assay
Method in brief: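 Ki for [3H]flunitrazepam displacement from bovine cortical membranes determined both without and with GABA. The ratio is Ki without GABA divided by Ki with GABA.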

[4] = Partition coefficient of compound; type: physicochemical; settings: octanol/water
Method in brief: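 Shake-flask partition at room temperature between octanol and phosphate buffer pH 7.4. Solute measured spectrophotometrically in both phases, with phase volumes adjusted so each phase held enough compound. Run at four different solute concentrations.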

[5] = target: T1, GABA-A receptor; anion channel (Bos taurus); assay: Specific [35S]- TBPS binding at high affinity site loated near chloride channel of GABA-A receptor chloride complex; type: protein-complex assay; parameters: concentration or dose not given beside the values
Method in brief: (§2)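 Bovine cerebral cortex membranes, freeze–thawed and washed in 50 mM Tris-citrate pH 7.4, incubated with 5 nM [35S]TBPS for 90 min at 25 °C in the same buffer plus 200 mM KBr and 0.1 mM EDTA. Compounds tested at 0.5 μM in ethanol (≤0.2%) with 1 μM GABA present. Nonspecific binding taken with 600 μM picrotoxinin. Bound ligand collected by filtration and counted by scintillation.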

[6] = target: T1, GABA-A receptor; anion channel (Bos taurus); assay: In vitro inhibition of [3H]- flunitrazepam binding to GABA-A central benzodiazepine receptor of bovine cortical membranes at 10 uM; method in brief: as §1
[7] = target: T1, GABA-A receptor; anion channel (Bos taurus); assay: In vitro displacement of [35S]-TBPS binding from GABA-A receptor relative to clonazepam; type: protein-complex assay; method in brief: as §2

In the case of COc1ccc(CNC(=O)C(=O)c2c[nH]c3ccc(Cl)cc23)cc1, the inhibition [1] was 81%, the pKi [2] was 6.97 and the GABA ratio [3] was 1.

COc1ccc(NC(=O)C(=O)c2c[nH]c3ccc(Cl)cc23)cc1 gave an inhibition [1] of 10%.

O=C(Nc1ccc(O)cc1)C(=O)c1c[nH]c2ccc(Cl)cc12 gave an inhibition [1] of 23%.

COc1ccc(CNC(=O)C(=O)c2c[nH]c3ccc([N+](=O)[O-])cc23)cc1 gave a logP [4] of 2.17, an inhibition [1] of 71% and a pKi [2] of 7.28. It also gave an Activity [5] of 2% and a GABA ratio [3] of 1.06.

Cn1cc(C(=O)C(=O)NCc2ccc(Cl)cc2)c2ccccc21 showed an inhibition [6] of 86%, a pKi [2] of 6.00 and a GABA ratio [3] of 1.

In the case of COc1cc(CNC(=O)C(=O)c2c[nH]c3ccccc23)ccc1O, the inhibition [6] was 96%, the pKi [2] was 6.85 and the GABA ratio [3] was 1.

With O=C(NCc1ccc(Cl)cc1)C(=O)c1c[nH]c2ccccc12 the inhibition [6] was 99%, the pKi [2] was 7.17 and the Activity [5] was 27%. It also gave a GABA ratio [3] of 1.03.

In the case of COc1cccc(CNC(=O)C(=O)c2c[nH]c3ccc([N+](=O)[O-])cc23)c1, the inhibition [6] was 84%, the pKi [2] was 7.42 and the Activity [5] was 10%. The GABA ratio [3] was 0.91.

Work on O=C(NCc1ccc(Cl)cc1)C(=O)c1c[nH]c2ccc([N+](=O)[O-])cc12 yielded an inhibition [6] of 2%.

With O=C(NCc1ccc(O)c(O)c1)C(=O)c1c[nH]c2ccccc12 the inhibition [6] was 95%, the pKi [2] was 6.46 and the GABA ratio [3] was 1.56.

Work on O=C(NCc1ccccc1Cl)C(=O)c1c[nH]c2ccc([N+](=O)[O-])cc12 yielded an inhibition [6] of 48%.

In the case of O=C(NCc1ccccc1F)C(=O)c1c[nH]c2ccc([N+](=O)[O-])cc12, the inhibition [6] was 42%.

O=C(NCc1ccc(F)cc1)C(=O)c1c[nH]c2ccccc12 gave a logP [4] of 2.88, an inhibition [6] of 99% and a pKi [2] of 7.28. The Activity [5] was 21% and the GABA ratio [3] was 1.16.

In the case of O=C(NCc1ccccc1)C(=O)c1c[nH]c2ccc([N+](=O)[O-])cc12, the inhibition [1] was 55%, the pKi [2] was 6.93 and the GABA ratio [3] was 1.

Work on O=C(NCc1cccc(O)c1)C(=O)c1c[nH]c2ccc([N+](=O)[O-])cc12 yielded an inhibition [1] of 95%, a pKi [2] of 7.19 and an Activity [5] of 50%. The GABA ratio [3] was 1.32.

O=C(NCc1cccc(Cl)c1)C(=O)c1c[nH]c2ccc([N+](=O)[O-])cc12 gave an inhibition [6] of 0%.

With O=C(NCCCc1ccccc1)C(=O)c1c[nH]c2ccc(Cl)cc12 the inhibition [1] was 32%.

O=C(NCc1ccc(F)cc1)C(=O)c1c[nH]c2ccc(Cl)cc12 gave an inhibition [6] of 21%.

O=C(NCc1ccccc1F)C(=O)c1c[nH]c2ccccc12 showed an inhibition [6] of 94%, a pKi [2] of 6.18 and a GABA ratio [3] of 0.86.

With O=C(NCc1ccc(O)cc1)C(=O)c1c[nH]c2ccccc12 the inhibition [6] was 96%, the pKi [2] was 6.37 and the GABA ratio [3] was 1.35.

COc1ccc(CNC(=O)C(=O)c2c[nH]c3ccc(Cl)cc23)cc1OC showed an inhibition [6] of 94%, a pKi [2] of 7.52 and a GABA ratio [3] of 0.82.

With O=C(NCc1cccc(Cl)c1)C(=O)c1c[nH]c2ccc(Cl)cc12 the inhibition [6] was 14%.

For O=C(Nc1ccccc1)C(=O)c1c[nH]c2ccc(Cl)cc12, the inhibition [1] was 0%.

Work on COc1cc(CNC(=O)C(=O)c2c[nH]c3ccc([N+](=O)[O-])cc23)ccc1O yielded an inhibition [6] of 100%, a pKi [2] of 7.89 and an Activity [5] of 27%. The GABA ratio [3] was 1.07.

COc1ccc(NC(=O)C(=O)c2c[nH]c3ccc([N+](=O)[O-])cc23)cc1 showed an inhibition [1] of 12%.

With O=C(Nc1ccccc1)C(=O)c1c[nH]c2ccc([N+](=O)[O-])cc12 the inhibition [1] was 0%.

COc1ccc(CNC(=O)C(=O)c2c[nH]c3ccccc23)cc1OC gave an inhibition [6] of 99%, a pKi [2] of 7.03 and a GABA ratio [3] of 0.8.

Molecule O=C(Nc1ccc(O)cc1)C(=O)c1c[nH]c2ccccc12 has an inhibition [1] of 65%.

For O=C(NCc1ccc(O)cc1)C(=O)c1c[nH]c2ccc([N+](=O)[O-])cc12, the logP [4] was 2.67, the inhibition [1] was 100% and the pKi [2] was 7.92. It also gave an Activity [7] of 10% and a GABA ratio [3] of 1.05.

In the case of O=C(NCCCc1ccccc1)C(=O)c1c[nH]c2ccccc12, the inhibition [6] was 78%, the pKi [2] was 5.90 and the GABA ratio [3] was 1.

For O=C(NCc1ccccc1F)C(=O)c1c[nH]c2ccc(Cl)cc12, the inhibition [6] was 39%.

Work on O=C(NCc1cccc(O)c1)C(=O)c1c[nH]c2ccc(Cl)cc12 yielded an inhibition [1] of 95%, a pKi [2] of 6.24 and a GABA ratio [3] of 1.45.

Work on CCOC(=O)c1ncn2c1CN(C)C(=O)c1cc(F)ccc1-2 yielded an Activity [5] of 15%.

In the case of COc1cccc(CNC(=O)C(=O)c2c[nH]c3ccccc23)c1, the inhibition [6] was 97%, the pKi [2] was 6.54 and the GABA ratio [3] was 0.74.

For O=C(NCc1ccccc1)C(=O)c1c[nH]c2ccccc12, the inhibition [1] was 98%, the pKi [2] was 6.92 and the Activity [5] was 29%. For the same molecule, the GABA ratio [3] was 0.87.

Molecule O=C(NCc1ccccc1Cl)C(=O)c1c[nH]c2ccc(Cl)cc12 has an inhibition [6] of 40%.

In the case of O=C(NCc1cccc(O)c1)C(=O)c1c[nH]c2ccccc12, the inhibition [1] was 91%, the pKi [2] was 6.09 and the GABA ratio [3] was 1.25.

For O=C(NCc1ccc(Cl)cc1)C(=O)c1c[nH]c2ccc(Cl)cc12, the inhibition [6] was 38%.

COc1cccc(CNC(=O)C(=O)c2c[nH]c3ccc(Cl)cc23)c1 gave an inhibition [6] of 89%, a pKi [2] of 6.79 and a GABA ratio [3] of 0.79.

In the case of O=C(NCc1ccc(F)cc1)C(=O)c1c[nH]c2ccc([N+](=O)[O-])cc12, the inhibition [6] was 24%.

For O=C(NCc1ccc(O)cc1)C(=O)c1c[nH]c2ccc(Cl)cc12, the inhibition [6] was 98%, the pKi [2] was 6.82 and the GABA ratio [3] was 1.1.

With COc1cc(CNC(=O)C(=O)c2c[nH]c3ccc(Cl)cc23)ccc1O the inhibition [6] was 99%, the pKi [2] was 7.57 and the GABA ratio [3] was 1.03.

In the case of Cn1cc(C(=O)C(=O)NCc2cccc(O)c2)c2ccccc21, the inhibition [1] was 17%.

O=C1CN=C(c2ccccc2Cl)c2cc([N+](=O)[O-])ccc2N1 gave an Activity [5] of 100%.

With COc1ccc(CNC(=O)C(=O)c2c[nH]c3ccc([N+](=O)[O-])cc23)cc1OC the inhibition [6] was 97%, the pKi [2] was 7.96 and the Activity [5] was 31%. The GABA ratio [3] was 1.

With O=C(NCc1ccc(O)c(O)c1)C(=O)c1c[nH]c2ccc([N+](=O)[O-])cc12 the inhibition [6] was 98%, the pKi [2] was 7.32 and the Activity [5] was 52%. The GABA ratio [3] was 1.35.

O=C(NCc1ccccc1Cl)C(=O)c1c[nH]c2ccccc12 gave an inhibition [6] of 77%, a pKi [2] of 5.59 and a GABA ratio [3] of 0.93.

With O=C(Nc1ccccc1)C(=O)c1c[nH]c2ccccc12 the inhibition [1] was 10%.

Work on COc1ccc(NC(=O)C(=O)c2c[nH]c3ccccc23)cc1 yielded an inhibition [1] of 0%.

Work on O=C(NCc1ccccc1)C(=O)c1c[nH]c2ccc(Cl)cc12 yielded an inhibition [1] of 34%, a pKi [2] of 6.31 and a GABA ratio [3] of 0.95.

For O=C(NCc1cccc(Cl)c1)C(=O)c1c[nH]c2ccccc12, the inhibition [6] was 96%, the pKi [2] was 6.80 and the GABA ratio [3] was 0.95.

With O=C(Nc1ccc(O)cc1)C(=O)c1c[nH]c2ccc([N+](=O)[O-])cc12 the inhibition [1] was 76%, the pKi [2] was 5.74 and the GABA ratio [3] was 1.

Work on COc1ccc(CNC(=O)C(=O)c2cn(C)c3ccccc23)cc1OC yielded an inhibition [6] of 70%, a pKi [2] of 5.57 and a GABA ratio [3] of 0.88.

O=C(NCCCc1ccccc1)C(=O)c1c[nH]c2ccc([N+](=O)[O-])cc12 showed an inhibition [1] of 52%.

In the case of O=C(NCc1ccc(O)c(O)c1)C(=O)c1c[nH]c2ccc(Cl)cc12, the inhibition [6] was 96%, the pKi [2] was 6.74 and the GABA ratio [3] was 1.33.

For COc1ccc(CNC(=O)C(=O)c2c[nH]c3ccccc23)cc1, the inhibition [1] was 97%, the pKi [2] was 6.79 and the GABA ratio [3] was 1.
